Screening results as filed in PubChem.
PG9 binder – binders of HIV-1 gp120 antibody PG9, primary screen, biochemical, TR-FRET | TR-FRET gp120-PG9 antibody binding | inhibition, % at 6.7 µM | actives 0.43% (n = 360,000) | HIV-1 gp120 / PG9 antibody interaction; in the data active means inhibition above about 8.5%
NR2E3 ag-1 – inhibitors of NR2E3-RetCOR corepressor binding, primary screen, NR2E3 agonist project, biochemical, TR-FRET, GST-NR2E3, biotin-RetCOR; 1536-well; inhibition of corepressor binding, % at 4.78 µM; actives 0.12% (n = 320,000);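 active means percent inhibition above the cutoff of mean plus 3 SD of all tested compounds, set per screening campaign, cut at about 20% in these data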
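System: GST-NR2E3 and biotin-RetCOR proteins; probe or stimulus: 7 nM biotin-RetCOR; doses: compound at 4.8 µM, single dose; schedule: Compound–protein incubation for 5 h at 4 °C; detection: time-resolved FRET; read-out: percent inhibition; controls: biotin wells as high control, 0.6% DMSO wells as low control; format: 1536-well plates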
NR2E3 ag-2 – NR2E3 agonists in two-hybrid cells, primary screen, cell-based, luminescence, CHO-S, Gal4-NCOR/VP16-NR2E3. Photoreceptor-specific nuclear receptor (Homo sapiens), Q9Y5X4. luciferase. inhibition of corepressor binding, % at 3.98 µM. actives 0.35% (n = 360,000). AID 602229, 2012;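 active means inhibition above the mean of all tested compounds plus 3 SD, cut at about 70% in these data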;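 further: higher means lower luciferase signal from less NR2E3 corepressor binding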
NR1D1 modulator – modulators of Rev-erb alpha DNA binding, primary screen, biochemical, FITC-DNA, fluorescence polarization, uHTS; Nuclear receptor subfamily 1 group D member 1 (Homo sapiens), P20393; Rev-erbα–FITC-DNA binding, 90 min; activity, % at 10 µM; actives 0.79% (n = 370,000); AID 1259318, 2017;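 active means activity above about 14%, limit read from the data; passing the limit was not always enough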
Target sequence (P20393 whole entry, looked up): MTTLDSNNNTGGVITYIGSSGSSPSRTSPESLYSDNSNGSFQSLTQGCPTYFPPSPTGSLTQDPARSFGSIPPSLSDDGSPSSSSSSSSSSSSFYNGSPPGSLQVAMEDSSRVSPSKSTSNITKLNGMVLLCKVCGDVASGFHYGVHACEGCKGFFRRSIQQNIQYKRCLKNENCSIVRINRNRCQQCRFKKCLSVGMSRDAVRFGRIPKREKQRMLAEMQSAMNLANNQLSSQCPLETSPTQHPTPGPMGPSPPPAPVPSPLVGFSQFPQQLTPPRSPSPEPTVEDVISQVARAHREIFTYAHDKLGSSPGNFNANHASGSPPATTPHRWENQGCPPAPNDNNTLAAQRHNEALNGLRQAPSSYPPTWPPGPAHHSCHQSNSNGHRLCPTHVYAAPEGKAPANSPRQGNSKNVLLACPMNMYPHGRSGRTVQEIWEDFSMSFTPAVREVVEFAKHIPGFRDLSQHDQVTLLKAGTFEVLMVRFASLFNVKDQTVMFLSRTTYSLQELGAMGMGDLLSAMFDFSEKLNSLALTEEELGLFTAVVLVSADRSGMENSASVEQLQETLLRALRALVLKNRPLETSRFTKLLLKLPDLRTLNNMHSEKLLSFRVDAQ
PG9 bind confirm – binders of anti-gp120 antibody PG9, confirmation, biochemical, TR-FRET | shares compounds with PG9 binder | TR-FRET PG9 antibody binding | inhibition, % at 6.7 µM | actives 90% (n = 1,500); in the data active means inhibition above about 9%
PGV04 counter – binders of control antibody PGV04, counter-screen for PG9 antibody binder project, biochemical, TR-FRET, distinct HIV envelope site; shares compounds with PG9 binder; TR-FRET PGV04 antibody-gp120 binding; inhibition, % at 6.7 µM; actives 95% (n = 1,500); AID 651604, 2012; in the data active means inhibition above about 9.5%
PG9 binder DR – small-molecule binders of antibody PG9, dose response, biochemical, TR-FRET, HIV-1 gp120 antibody; shares compounds with PG9 binder; IC50, µM; 95 tested, under 10 active; TR-FRET PG9 antibody-gp120 binding inhibition; in the data active means IC50 below about 10 µM
PGV04 binding DR – binders of control antibody PGV04, dose response, counter-screen for PG9 antibody binder project, biochemical, TR-FRET, distinct HIV envelope site. AID 651937, 2012. actives 20% (n = 95). TR-FRET binding to control antibody PGV04. IC50, µM. shares compounds with PG9 binder
PG126 DR counter – binders of control antibody PG126, dose response, counter-screen for PG9 antibody binder project, biochemical, TR-FRET, distinct HIV envelope site; TR-FRET binding to antibody PG126, counterscreen; IC50, µM; shares compounds with PG9 binder; AID 651939, 2012; actives 20% (n = 95)
Rev-erbA confirm – modulators of Rev-erb alpha DNA binding, confirmation, biochemical, FITC-DNA, fluorescence polarization, single point; 90 min; activation, % at 25 µM; AID 1259319, 2017; actives 61% (n = 3,000); shares compounds with NR1D1 modulator;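 active means activation at or above a set limit, or at least 3 SD above the negative control mean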
RORg DNA counter – modulation of RORgamma DNA binding, dose response, counter-screen for Rev-erb alpha modulator project, biochemical, fluorescence polarization, FITC-DNA; shares compounds with NR1D1 modulator; purified RORgamma protein-FITC-DNA binding; IC50, µM; actives 8% (n = 910); AID 1259320, 2017;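 active means Compounds whose fitted half-maximal concentration for disrupting protein-DNA binding is below 10 micromolar; the record names Rev-erb in its text, so the target is in doubt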
Each line names hits and unclear results; the compound was inactive in the other large screens (follow-up assays come after a bar, where shown). Shown are actives, neighbours in structure and some others; about 1.4% of the full set was active somewhere. Unless noted, no stated cut-off is given here; in the data, active means IC50 below about 9 µM; inactive means the rest.

COc1ccc(S[C@]2(C(=O)N(C)C)CC(=O)N(c3ccsc3)[C@@H]2c2ccc(OC)cc2)cc1	none (no result: PG9 binder, NR2E3 ag-1, NR2E3 ag-2)
COC(=O)[C@]12C[C@H](CC(=O)NCC3CCCCC3)C(=O)N(Cc3ccc4c(c3)OCO4)C1=C[C@H](COCc1ccccc1)O[C@@H]2C	none (no result: NR2E3 ag-1, NR2E3 ag-2)
Cc1nc(C(F)(F)F)ccc1C(=O)N1CCC1(C)C(=O)NS(=O)(=O)c1c(C)noc1C (stereo not drawn)	none (no result: NR2E3 ag-1)
COC1C(CO)OC(n2c3c(Cl)cccc3c3c4c(c5c6cccc(Cl)c6[nH]c5c32)C(=O)NC4=O)C(O)C1O (stereo not drawn)	PG9 binder 72, NR1D1 modulator 111 (no result: NR2E3 ag-1) | PG9 bind confirm 56 | PGV04 counter 68 | Rev-erbA confirm 173 | RORg DNA counter inactive
COc1ccc(C(=O)Nc2nc3ccc4nc(C)sc4c3s2)cc1	PG9 binder 13, NR1D1 modulator 34 | PG9 bind confirm 9.8 | PGV04 counter 12 | Rev-erbA confirm 42 | RORg DNA counter inactive
N#Cc1ccc(-c2ccc3c(c2)OCO3)nc1SCC(=O)OCc1ccccc1	PG9 binder 13, NR1D1 modulator 24 | PG9 bind confirm 14 | PGV04 counter 29 | Rev-erbA confirm 19
COc1ccc(-n2nc(C(=O)NCC(=O)Nc3cccc(Cl)c3)c3ccccc3c2=O)cc1OC	PG9 binder 39, NR1D1 modulator 289 | PG9 bind confirm 35 | PGV04 counter 66 | Rev-erbA confirm 273 | RORg DNA counter inactive
Cc1ccc(Sc2ccc(NC(=O)c3ccc(S(C)(=O)=O)cc3Cl)cc2)cc1	PG9 binder 48, NR1D1 modulator 46 | PG9 bind confirm 41 | PGV04 counter 62 | Rev-erbA confirm 22
COc1ccc(NC(=O)NNC(=O)COc2ccc3cc(Br)ccc3c2)cc1OC	PG9 binder 18, NR1D1 modulator 77 | PG9 bind confirm 29 | PGV04 counter 39 | Rev-erbA confirm 65 | RORg DNA counter inactive
O=C(NC1CCCCN(Cc2cccc(Cl)c2)C1=O)c1cccc(F)c1 (stereo not drawn)	none (no result: PG9 binder, NR2E3 ag-1, NR2E3 ag-2)
COC(=O)[C@]12C[C@H](CC(=O)N3CCC(c4ccccc4)CC3)C(=O)N(Cc3cccc4ccccc34)C1=C[C@H](C(C)(C)C)O[C@@H]2C	none (no result: PG9 binder, NR2E3 ag-1, NR2E3 ag-2)
COc1ccc(C(=O)Nc2nc3ccccc3s2)cc1	none
COc1ccc(CNC(=O)CCCn2c(=S)[nH]c3cc4c(cc3c2=O)OCO4)cc1	PG9 binder 26, NR1D1 modulator 56 | PG9 bind confirm 17 | PGV04 counter 21 | Rev-erbA confirm 36 | RORg DNA counter inactive
COc1cc2cnncc2cc1OC	none
N#Cc1c(-c2cccc(F)c2)cc(-c2ccccc2)nc1Br	PG9 binder 9.1, NR1D1 modulator 58 | Rev-erbA confirm 25
CC(=O)c1ccc(N2CCN(S(=O)(=O)c3cc4c(cc3C)NC(=O)CO4)CC2)cc1	PG9 binder 37, NR1D1 modulator 31 | PG9 bind confirm 33 | PGV04 counter 48 | Rev-erbA confirm 23
CCc1ccc(NC(=O)CNC(=O)c2nn(-c3ccc(OC)cc3)c(=O)c3ccccc23)cc1	none
Cc1cc(C)cc(NC(=O)N2CCN(Cc3nc4ccccc4c(=O)[nH]3)CC2)c1	none (no result: PG9 binder, NR2E3 ag-1, NR2E3 ag-2)
COc1ccccc1C(=O)N1[C@@H](C(C)C)COc2cc(Br)ccc2S1(=O)=O	none (no result: NR2E3 ag-1)
O=C(CSc1nnc(-c2cccs2)o1)c1ccc(F)cc1	none (no result: PG9 binder, NR2E3 ag-1, NR2E3 ag-2)
COc1ccc(-n2nc(C(=O)NCC(=O)Nc3ccc(F)cc3)c3ccccc3c2=O)cc1	PG9 binder 11, NR1D1 modulator 39 | PG9 bind confirm 17 | PGV04 counter 25 | Rev-erbA confirm inactive
Cc1ccc(-c2nc3ncccc3o2)cc1NC(=O)c1cccs1	none
COc1ccc(-c2ccc3c(c2)c(Sc2ccccc2)c(-c2cc(OC)cc(OC)c2)n3C)cc1	PG9 binder 17, NR1D1 modulator 40 (no result: NR2E3 ag-1) | PG9 bind confirm 44 | PGV04 counter 60 | Rev-erbA confirm 60 | RORg DNA counter inactive
CC(=O)Nc1ccc(CNc2nc(NC(C)C)nc3cc(-c4ccccc4)sc23)cc1	none (no result: NR2E3 ag-1)
N#CCCCc1cn(-c2ccc(-c3noc4c3C(=O)N(CC(=O)N3CCOCC3)CC4)cc2)nn1	none (no result: PG9 binder, NR2E3 ag-1, NR2E3 ag-2)
COc1ccc(-n2c(SCC(=O)Nc3cc(C)on3)nc3c([nH]c4ccccc43)c2=O)cc1	PG9 binder 57, NR1D1 modulator 83 | PG9 bind confirm 43 | PGV04 counter 50 | Rev-erbA confirm 67 | RORg DNA counter inactive
CCc1ccccc1NC(=O)COc1ccc2oc(-c3ccc(OC)cc3)cc(=O)c2c1	PG9 binder 18, NR1D1 modulator 27 | PG9 bind confirm 78 | PGV04 counter 48 | PG9 binder DR inactive | PGV04 binding DR 3.7 | PG126 DR counter 3.6 | Rev-erbA confirm inactive
CCCCCCN1CCS(=O)(=O)N(Cc2ccc(F)cc2)C(C(=O)OC)C1 (stereo not drawn)	none (no result: PG9 binder, NR2E3 ag-1, NR2E3 ag-2)
CC(C)[C@H](N)C(=O)N[C@H](C(=O)N1CCC2CCN(Cc3ccccc3)CC21)C(C)C (stereo partly drawn)	none (no result: NR2E3 ag-1, NR2E3 ag-2)
Cc1ccc(C(=O)Nc2ccc3c(c2)OCO3)cc1Cl	PG9 binder 21, NR1D1 modulator 24 | PG9 bind confirm 18 | PGV04 counter 22 | Rev-erbA confirm inactive
Clc1ccc(-n2cnc3c(Cl)ncnc32)cc1Cl	none (no result: NR2E3 ag-1)
